Data set [1] has as its target T1, UDP-glucuronosyltransferase 2B7 (Homo sapiens, UniProt P16662).
T1 sequence (P16662 whole entry): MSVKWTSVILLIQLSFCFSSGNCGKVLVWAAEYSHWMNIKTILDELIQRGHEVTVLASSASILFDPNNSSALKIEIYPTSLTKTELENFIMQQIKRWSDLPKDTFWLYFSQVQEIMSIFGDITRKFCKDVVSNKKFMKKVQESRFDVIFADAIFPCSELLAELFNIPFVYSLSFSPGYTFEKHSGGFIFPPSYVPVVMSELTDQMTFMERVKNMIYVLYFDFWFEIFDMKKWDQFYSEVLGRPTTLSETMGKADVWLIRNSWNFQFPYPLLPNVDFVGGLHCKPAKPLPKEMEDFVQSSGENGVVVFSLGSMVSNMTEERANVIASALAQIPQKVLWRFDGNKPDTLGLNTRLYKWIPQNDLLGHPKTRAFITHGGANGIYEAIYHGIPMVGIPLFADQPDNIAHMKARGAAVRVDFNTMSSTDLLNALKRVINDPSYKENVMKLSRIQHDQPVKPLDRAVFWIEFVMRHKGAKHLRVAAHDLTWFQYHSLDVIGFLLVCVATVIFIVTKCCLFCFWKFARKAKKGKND
Briefly: Activity of human UGT2B7 expressed in microsomes isolated from baculovirus infected insect cell assessed as enzyme-mediated 3-(4-((6-methoxy-1-methyl-1H-benzo[d]imidazol-2-yl)methoxy)phenyl)-2-(methylthio)propanoic acid formation at 20 uM after 4 hrs by radio-HPLC/LC-MS/MS analysis in presence of NADPH-generating system/SAM and UDPGA/SAM in presence of UDPGA and UDPGA/SAM. The format is ADME.

A further data set has as its target T2, Cytochrome P450 1A2 (Homo sapiens, UniProt P05177).
T2 sequence (P05177 whole entry): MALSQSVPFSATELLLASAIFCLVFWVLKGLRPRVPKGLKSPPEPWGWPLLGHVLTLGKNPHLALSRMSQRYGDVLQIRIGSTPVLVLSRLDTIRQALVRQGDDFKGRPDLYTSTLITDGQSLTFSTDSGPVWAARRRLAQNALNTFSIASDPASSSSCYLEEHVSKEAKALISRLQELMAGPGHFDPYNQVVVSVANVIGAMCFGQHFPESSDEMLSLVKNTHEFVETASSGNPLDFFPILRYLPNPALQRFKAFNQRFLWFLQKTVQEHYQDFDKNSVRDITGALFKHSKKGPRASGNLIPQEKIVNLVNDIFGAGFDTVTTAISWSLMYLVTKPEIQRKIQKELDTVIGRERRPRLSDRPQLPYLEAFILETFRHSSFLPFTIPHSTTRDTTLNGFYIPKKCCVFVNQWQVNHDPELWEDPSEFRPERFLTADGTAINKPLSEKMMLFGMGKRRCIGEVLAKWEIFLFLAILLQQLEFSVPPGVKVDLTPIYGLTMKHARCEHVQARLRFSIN
As to the kind of experiment: Activity of human CYP1A2 expressed in microsomes isolated from baculovirus infected insect cell assessed as enzyme-mediated 3-(4-((6-methoxy-1-methyl-1H-benzo[d]imidazol-2-yl)methoxy)phenyl)-2-(methylthio)propanamide formation at 20 uM after 2 hrs by radio-HPLC/LC-MS/MS analysis in presence of NADPH-generating system/SAM. Type of data set: ADME.

Another data set concerns the target T3, Cytochrome P450 2C8 (Homo sapiens, UniProt P10632).
T3 sequence (P10632 whole entry): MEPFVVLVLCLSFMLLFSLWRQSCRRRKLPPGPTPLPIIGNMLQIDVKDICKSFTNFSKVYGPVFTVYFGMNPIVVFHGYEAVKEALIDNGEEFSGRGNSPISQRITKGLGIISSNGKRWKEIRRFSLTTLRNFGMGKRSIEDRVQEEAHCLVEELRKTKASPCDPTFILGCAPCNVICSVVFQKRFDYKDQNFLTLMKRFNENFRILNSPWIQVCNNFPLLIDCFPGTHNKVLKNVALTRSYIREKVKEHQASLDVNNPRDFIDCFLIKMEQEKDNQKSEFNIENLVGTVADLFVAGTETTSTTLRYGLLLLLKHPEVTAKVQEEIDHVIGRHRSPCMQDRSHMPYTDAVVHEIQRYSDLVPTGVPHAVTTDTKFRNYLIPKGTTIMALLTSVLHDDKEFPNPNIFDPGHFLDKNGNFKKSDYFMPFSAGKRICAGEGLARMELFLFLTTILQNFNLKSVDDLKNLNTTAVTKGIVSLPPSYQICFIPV
As to the kind of experiment: Activity of human CYP2C8 expressed in microsomes isolated from baculovirus infected insect cell assessed as enzyme-mediated 2-((4-((2,4-dioxothiazolidin-5-yl)methyl)phenoxy)methyl)-1-methyl-1H-benzo[d]imidazol-6-yl hydrogen sulfate formation at 20 uM after 2 hrs by radio-HPLC/LC-MS/MS analysis. Type of data set: ADME. The essentials: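 Baculovirus/insect-cell microsomes expressing single human CYPs, 1 mg/ml protein, with 50 mM potassium phosphate (pH 7.4) or 100 mM Tris-HCl (pH 7.5). NADPH-generating system: 2 mM NADP⁺, 20 mM glucose 6-phosphate, 2 units/ml G6PDH, 10 mM MgCl₂. [¹⁴C]rivoglitazone at 20 μM, 2 h at 37°C with shaking. Control used insect-cell control supersomes. Stopped with acetonitrile; supernatant concentrated under nitrogen; metabolites analysed by radio-HPLC, LC-MS and LC-MS/MS.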

A short description of data set [2]: Drug metabolism in rat hepatocytes assessed as formation of 2-mercapto-3-(4-((6-methoxy-1-methyl-1H-benzo[d]imidazol-2-yl)methoxy)phenyl)propanoic acid at 30 uM after 3 hrs by radio-HPLC/LC-MS/MS analysis in presence of UDPGA, UDPGA/SAM and NADPH-generating system. The format is ADME, cell-based, Hepatocyte.
A further data set has as its system Liver microsome. Briefly: Drug metabolism in Sprague-Dawley rat liver microsomes assessed as formation of (2S,3S,4S,5R,6R)-3,4,5-trihydroxy-6-(5-(4-((6-methoxy-1-methyl-1H-benzo[d]imidazol-2-yl)methoxy)benzyl)-2,4-dioxothiazolidin-3-yl)tetrahydro-2H-pyran-2-carboxylic acid at 20 uM after 4 hrs by radio-HPLC/LC-MS/MS analysis in presence of UDPGA and UDPGA/SAM. Type of data set: ADME.

For data set [3], the target named is T1, UDP-glucuronosyltransferase 2B7. Briefly: Activity of human UGT2B7 expressed in microsomes isolated from baculovirus infected insect cell assessed as enzyme-mediated (2S,3S,4S,5R,6R)-3,4,5-trihydroxy-6-(5-(4-((6-methoxy-1-methyl-1H-benzo[d]imidazol-2-yl)methoxy)benzyl)-2,4-dioxothiazolidin-3-yl)tetrahydro-2H-pyran-2-carboxylic acid formation at 20 uM after 4 hrs by radio-HPLC/LC-MS/MS analysis in presence of UDPGA and UDPGA/SAM. The format is ADME.

For the molecule `COc1ccc2nc(COc3ccc(C[14CH]4SC(=O)NC4=O)cc3)n(C)c2c1.Cl` (racemic), the Drug metabolism entry is listed as “metabolite_not_detected” in data set [1]; “metabolite_not_detected” on Cytochrome P450 1A2; “metabolite_not_detected” at Cytochrome P450 2C8; “metabolite_not_detected” in data set [2]; “metabolite_detected” with Liver microsome; “metabolite_detected” in data set [3].

(Values after ChEMBL document CHEMBL3526048, “In vitro metabolism of rivoglitazone, a novel peroxisome proliferator-activated receptor γ agonist, in rat, monkey, and human liver microsomes and freshly isolated hepatocytes” (Drug Metab Dispos, 2011).)
